Assay [1] is described as follows: Inhibition of 1-methyladenine-stimulated meiotic maturation in Asterina pectinifera immature oocytes assessed as germinal vesicle breakdown after 60 mins. The class given is functional, cell-based, Patiria pectinifera. The following applies: oocyte. In short, it runs like this: (§1)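 Immature oocytes from wild-caught Asterina pectinifera ovaries, 100 cells/mL; DMSO-dissolved sample added, held on ice 10 min, then 1-MeAde (1.25 µM, as added) added; incubated 20 °C for 60 min; germinal vesicle state scored under inverted microscope.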

Assay [2] in a line: Inhibition of pig brain microtubule assembly. The arrangement: species or system Sus scrofa. In short, it runs like this:
(§2)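 Microtubule protein purified from fresh porcine brain by repeated polymerization/depolymerization cycles in 100 mM MES, 1 mM EGTA, 0.5 mM MgCl2, 1 mM GTP, 1 mM 2-mercaptoethanol, pH 6.5; 1.3 mg/mL protein; DMSO-dissolved sample (final DMSO <2%); assembly followed by turbidity at 400 nm, 37 °C.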

Assay [3] is filed under the species Sus scrofa. Nature of the assay: Inhibition of pig brain microtubule assembly at 100 uM. In short, it runs like this: as §2
The subject of assay [4] is Oocyte. Nature of the assay: Inhibition of 1-methyladenine-stimulated meiotic maturation in Asterina pectinifera immature oocytes assessed as germinal vesicle breakdown at 100 uM after 60 mins. The following applies: Patiria pectinifera. The class given is functional, cell-based. In short, it runs like this: as §1

From ChEMBL document CHEMBL1146516, “Isolation and characterization of polybrominated diphenyl ethers as inhibitors of microtubule assembly from the marine sponge Phyllospongia dendyi collected at Palau” (J Nat Prod, 2004) come the findings set out here.

Active and inactive are the calls of the source. The calls are words filed in the database; no cut-off is given here.

What is called IC50 is the point on the concentration scale where inhibition reaches its midpoint. For the compound `Oc1c(Br)cc(Br)cc1Oc1c(O)c(Br)c(Br)c(Br)c1Br`, the IC50 came out at 3.6 µM in assay [1] and 29.6 µM in assay [2].

Regarding `Oc1cc(Br)c(Br)c(Br)c1Oc1c(Br)ccc(Br)c1O`, the IC50 was 4.2 µM in assay [1] and 20.9 µM in assay [2].

For `COc1cc(Br)cc(Br)c1Oc1c(Br)ccc(Br)c1O`, the outcome in assay [3] and in assay [4] was inactive.

As to `Oc1c(Br)cc(Br)cc1Oc1ccc(Br)cc1Br`, the outcome in assay [3] and in assay [4] was inactive.

`COc1c(Br)c(Br)cc(Br)c1Oc1cc(Br)cc(Br)c1O`: the result in assay [3] and in assay [4] was inactive.

In the case of `Oc1c(Br)cc(Br)cc1Oc1c(Br)cc(Br)c(Br)c1O`, the figures for the IC50 in assay [1] and in assay [2] were 4.2 µM and 33.5 µM, respectively.

Consider `COc1cc(Br)c(Br)c(Br)c1Oc1cc(Br)cc(Br)c1O`, for which the result in assay [3] and in assay [4] was inactive.

Turning to `COc1c(Br)c(Br)c(Br)c(Br)c1Oc1cc(Br)cc(Br)c1O`, the outcome in assay [3] and in assay [4] was inactive.

`COc1cc(Br)c(Br)c(Br)c1Oc1cc(Br)cc(Br)c1OC`: the outcome in assay [3] and in assay [4] was inactive.

On to `COc1cc(Br)cc(Br)c1Oc1cc(Br)cc(Br)c1O`, for which the outcome in assay [3] and in assay [4] was inactive.

Regarding `COc1cc(Br)cc(Br)c1Oc1cc(Br)cc(Br)c1OC`, the outcome in assay [3] and in assay [4] was inactive.
